≈ marks a conversion by molar mass, not a printed value.
Tests used:
Format in all cases: functional
FM3A [1] = experiment: Inhibitory activity against FM3A TK- cell line; conditions: Mus musculus, read-out: ID50 (the source's name)
Procedure, shortened: (§1)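 Tumour cells, (5-7.5) × 10^4 per well in growth medium, exposed to varying compound concentrations and allowed to proliferate 48 or 72 h at 37 °C in humidified CO2 atmosphere; cell counts by Coulter counter; value is 50% inhibitory dose. FM3A TK- and TK-/HSV-2 TK+ lines derived from FM3A/0 and grown in the same medium.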

[2] = Antiviral Activity against herpes simplex virus-1 (KOS) in rabbit kidney cell; conditions: Oryctolagus cuniculus
[3] = Antiviral Activity against herpes simplex virus-1 (F) in rabbit kidney cell; conditions: Oryctolagus cuniculus
[4] = Antiviral Activity against herpes simplex virus-1 TK- B2006 in rabbit kidney cell; conditions: Oryctolagus cuniculus
L1210 = experiment: Inhibitory activity against L1210 cell line; conditions: Mus musculus, read-out: ID50 (the source's name); procedure, shortened: as §1
[5] = Antiviral Activity against vesicular stomatitis virus in rabbit kidney cell; conditions: Oryctolagus cuniculus
[6] = Antiviral Activity against herpes simplex virus-2 (196) in rabbit kidney cell; conditions: Oryctolagus cuniculus
[7] = Antiviral Activity against vaccinia virus in rabbit kidney cell; conditions: Oryctolagus cuniculus
FM3A [8] = experiment: Inhibitory activity against FM3A/0 cell line; conditions: Mus musculus, read-out: ID50 (the source's name); procedure, shortened: as §1
Raji = experiment: Inhibitory activity against Raji cell line; conditions: Homo sapiens, read-out: ID50 (the source's name); procedure, shortened: as §1
MOLT-4F = experiment: Inhibitory activity against Molt/4F cell line; conditions: Homo sapiens, read-out: ID50 (the source's name); procedure, shortened: as §1
[9] = Antiviral Activity against herpes simplex virus-2 (G) in rabbit kidney cell; conditions: Oryctolagus cuniculus
FM3A [10] = experiment: Inhibitory activity against FM3A TK-/HSV-2 TK+ cell line; conditions: Mus musculus, […] TK-/HSV-2 TK+; read-out: ID50 (the source's name); procedure, shortened: as §1
[11] = Antiviral Activity against herpes simplex virus-2 (Lyons) in rabbit kidney cell; conditions: Oryctolagus cuniculus
[12] = Antiviral Activity against herpes simplex virus-1 (McIntyre) in rabbit kidney cell; conditions: Oryctolagus cuniculus
[13] = Antiviral Activity against herpes simplex virus-1 TK- VMW 1837 in rabbit kidney cell; conditions: Oryctolagus cuniculus
Mus musculus [14] = experiment: Compound was evaluated in nu/nu mice infected with TK- HSV-1 (VMW-1837) to increase the mean survival time when applied topically at 10% after 52 days
Procedure, shortened: (§2)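 Athymic nu/nu mice, 25-30 days old, 15-20 g, inoculated intracutaneously in lumbosacral area with TK- HSV-1 VMW 1837, 10^5 CCID50 in 50 μL; topical 10% (v/v in DMSO) applied four times daily for 5 days from infection; DMSO placebo. Mean day of lesions/hind-leg paralysis and survival followed 52 days; survivors counted as 52-day.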

Mus musculus [15] = experiment: Compound was evaluated in nu/nu mice infected with TK- HSV-1 (VMW-1837) to increase the mean survival time when administered intraperitoneally at 100 mg/kg per day after 39 days; conditions: route intraperitoneal
Procedure, shortened: (§3)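 Athymic nu/nu mice, 25-30 days old, 15-20 g, inoculated intracutaneously in lumbosacral area with TK- HSV-1 VMW 1837, 10^5 CCID50 in 50 μL; intraperitoneal dosing 100 mg/kg per day, twice daily for 5 days from infection, in carboxymethylcellulose or water. Mean day of lesions/hind-leg paralysis and mean survival recorded over 39 days; survivors counted as 39-day.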

Mus musculus [16] = experiment: Tested for the appearance of skin lesions or paralysis of the legs after 52 days when applied topically at 10% after 52 days; procedure, shortened: as §2
Mus musculus [17] = experiment: Tested for the appearance of skin lesions or paralysis of the legs after 39 days when administered intraperitoneally at 100 mg/kg per day; conditions: route intraperitoneal; procedure, shortened: as §3

CN1CCOP1(=O)OC[C@H]1O[C@@H](n2cc(/C=C/Br)c(=O)[nH]c2=O)C[C@@H]1O (stereo partly specified)
IC50 (FM3A [1]): 1.3 µg/mL (≈ 2.87 µM) | MIC [2]: 0.02 µg/mL (≈ 0.0442 µM) | MIC [3]: 0.07 µg/mL (≈ 0.155 µM) | MIC [4]: > 400 µg/mL | IC50 (L1210): 90 µg/mL (≈ 199 µM) | MIC [5]: > 400 µg/mL | MIC [6]: > 400 µg/mL | MIC [7]: 20 µg/mL (≈ 44.2 µM) | IC50 (FM3A [8]): 48 µg/mL (≈ 106 µM) | IC50 (Raji): > 100 µg/mL | IC50 (MOLT-4F): > 100 µg/mL | MIC [9]: 10 µg/mL (≈ 22.1 µM) | IC50 (FM3A [10]): 0.0008 µg/mL (≈ 0.00177 µM) | MIC [11]: 200 µg/mL (≈ 442 µM) | MIC [12]: 0.04 µg/mL (≈ 0.0885 µM) | MIC [13]: > 400 µg/mL

CN1CC(CC2SCCCS2)OP1(=O)OC[C@H]1O[C@@H](n2cc(/C=C/Br)c(=O)[nH]c2=O)C[C@@H]1O (stereo partly specified)
IC50 (FM3A [1]): 32 µg/mL (≈ 54.8 µM) | MIC [2]: 200 µg/mL (≈ 342 µM) | MIC [3]: 150 µg/mL (≈ 257 µM) | MIC [4]: 150 µg/mL (≈ 257 µM) | IC50 (L1210): > 100 µg/mL | MIC [5]: > 200 µg/mL | MIC [6]: > 200 µg/mL | MIC [7]: 200 µg/mL (≈ 342 µM) | IC50 (FM3A [8]): 48 µg/mL (≈ 82.1 µM) | IC50 (Raji): > 100 µg/mL | IC50 (MOLT-4F): > 100 µg/mL | MIC [9]: 150 µg/mL (≈ 257 µM) | IC50 (FM3A [10]): 0.018 µg/mL (≈ 0.0308 µM) | MIC [11]: > 200 µg/mL | MIC [12]: > 200 µg/mL | MIC [13]: 300 µg/mL (≈ 513 µM)

COC(CC1CN(C)P(=O)(OC[C@H]2O[C@@H](n3cc(/C=C/Br)c(=O)[nH]c3=O)C[C@@H]2O)O1)Sc1ccccc1 (stereo partly specified)
IC50 (FM3A [1]): 12.4 µg/mL (≈ 20.1 µM) | MIC [2]: 0.1 µg/mL (≈ 0.162 µM) | MIC [3]: 0.1 µg/mL (≈ 0.162 µM) | MIC [4]: > 400 µg/mL | IC50 (L1210): > 100 µg/mL | MIC [5]: > 400 µg/mL | MIC [6]: > 400 µg/mL | MIC [7]: ≥ 400 µg/mL | IC50 (FM3A [8]): 82 µg/mL (≈ 133 µM) | IC50 (Raji): > 100 µg/mL | IC50 (MOLT-4F): > 100 µg/mL | MIC [9]: > 400 µg/mL | IC50 (FM3A [10]): 0.003 µg/mL (≈ 0.00485 µM) | MIC [11]: > 400 µg/mL | MIC [12]: 0.4 µg/mL (≈ 0.647 µM) | MIC [13]: > 400 µg/mL

O=c1[nH]c(=O)n([C@H]2C[C@H](O)[C@@H](CO)O2)cc1/C=C/Br [BRIVUDINE]
Mean survival time (Mus musculus [14]): 39.6 days | IC50 (FM3A [1]): 0.31 µg/mL (≈ 0.931 µM) | MIC [2]: 0.02 µg/mL (≈ 0.06 µM) | MIC [3]: 0.01 µg/mL (≈ 0.03 µM) | MIC [4]: 100 µg/mL (≈ 300 µM) | IC50 (L1210): 22 µg/mL (≈ 66 µM) | MIC [5]: > 400 µg/mL | MIC [6]: 100 µg/mL (≈ 300 µM) | Mean survival time (Mus musculus [15]): 33.8 days | MIC [7]: 7 µg/mL (≈ 21 µM) | IC50 (FM3A [8]): 9.4 µg/mL (≈ 28.2 µM) | IC50 (Raji): 73 µg/mL (≈ 219 µM) | IC50 (MOLT-4F): > 100 µg/mL | Activity (Mus musculus [16]): 8.2 | MIC [9]: 2 µg/mL (≈ 6 µM) | IC50 (FM3A [10]): 0.0005 µg/mL (≈ 0.0015 µM) | MIC [11]: 20 µg/mL (≈ 60 µM) | Activity (Mus musculus [17]): 10.2 | MIC [12]: 0.01 µg/mL (≈ 0.03 µM) | MIC [13]: 300 µg/mL (≈ 901 µM)

Nc1nc2c(ncn2COCCO)c(=O)[nH]1 [ACYCLOVIR]
Mean survival time (Mus musculus [14]): 46.2 days | IC50 (FM3A [1]): 0.62 µg/mL (≈ 2.75 µM) | MIC [2]: 0.2 µg/mL (≈ 0.888 µM) | MIC [3]: 0.1 µg/mL (≈ 0.444 µM) | MIC [4]: 20 µg/mL (≈ 88.8 µM) | IC50 (L1210): 41 µg/mL (≈ 182 µM) | MIC [5]: > 400 µg/mL | MIC [6]: 0.07 µg/mL (≈ 0.311 µM) | Mean survival time (Mus musculus [15]): 30.4 days | MIC [7]: 150 µg/mL (≈ 666 µM) | IC50 (FM3A [8]): 17 µg/mL (≈ 75.5 µM) | IC50 (Raji): > 100 µg/mL | IC50 (MOLT-4F): > 100 µg/mL | Activity (Mus musculus [16]): 40.8 | MIC [9]: 0.02 µg/mL (≈ 0.0888 µM) | IC50 (FM3A [10]): 0.0009 µg/mL (≈ 0.004 µM) | MIC [11]: 0.1 µg/mL (≈ 0.444 µM) | Activity (Mus musculus [17]): 17.2 | MIC [12]: 0.2 µg/mL (≈ 0.888 µM) | MIC [13]: 10 µg/mL (≈ 44.4 µM)

CN1CCOP1(=O)OCCOCn1cnc2c(O)nc(N)nc21 (stereo unspecified)
MIC [2]: 0.2 µg/mL (≈ 0.581 µM) | IC50 (L1210): > 100 µg/mL | MIC [5]: > 400 µg/mL | MIC [7]: 400 µg/mL (≈ 1160 µM) | IC50 (FM3A [8]): > 100 µg/mL | IC50 (Raji): > 100 µg/mL | IC50 (MOLT-4F): > 100 µg/mL | MIC [9]: 0.2 µg/mL (≈ 0.581 µM)

Source: ChEMBL document CHEMBL1124895, “Synthesis and biological evaluation of some cyclic phosphoramidate nucleoside derivatives” (1990)
